Converted amounts (≈) assume the structure as drawn. The source made the active and inactive calls. The calls are words filed in the database; no cut-off is given here.
Assays:
[1] = system: Human alphaherpesvirus 2; test: In vitro anti viral activity tested against HSV-2(Curtis) virus on Rabbit kidney cell cultures.; assay type: functional; conditions: Human alphaherpesvirus 2, kidney; read-out: ED50 (the source's name)
How it was run: (§1)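 Confluent primary rabbit kidney monolayers were preincubated with serial drug dilutions in EMEM with 2% fetal calf serum and neomycin. They were then challenged with about 10 TCID50 of HSV-1 Schooler or HSV-2 Curtis and incubated at 37 °C. Cytopathology was scored on day 5. ED50 is the concentration preventing cytopathology in half of the infected cultures.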

[2] = system: Human alphaherpesvirus 1; test: In vitro anti viral activity tested against HSV-1(Schooler) virus on Rabbit kidney cell cultures.; assay type: functional; conditions: Human alphaherpesvirus 1, kidney; read-out: ED50 (the source's name); how it was run: as §1
[3] = system: Human alphaherpesvirus 1; test: Evaluated for DNA polymerase inhibition activity against herpes simplex virus-1 (HSV-1); assay type: functional
How it was run: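 Step II mixture supplied the phosphorylated test material. Step I: compound with HSV-1 thymidine kinase, 4 h, 37 °C. Step II: then HSV-1-infected HeLa crude extract plus GMP kinase, overnight, 30 °C. A 20 μL sample went to a 1 h, 37 °C DNA polymerase assay at pH 8 with activated salmon sperm DNA, 0.05 mM each dNTP ([³H]dTTP) and infected HeLa extract. (NH₄)₂SO₄ 0.1 M was present for the viral enzyme and omitted for the cellular polymerases. Read-out: TCA-precipitable radioactivity.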

[4] = system: Human alphaherpesvirus 1; test: Efficacy was evaluated against Systemic HSV-1 infection in mice at a daily dose of 12.5 mg/kg administered subcutaneously; Tested mice 10; assay type: organism-based; set-up: dose 12.5 mg/kg, route subcutaneous; conditions: mouse, in vivo, sc
How it was run: (§2)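 ICR/Ha mice (10–20 g, mixed sex) were infected intraperitoneally with 50–100 LD50 of HSV-1 Schooler. Subcutaneous dosing of 0.1 mL twice daily for 4 days started immediately after infection. Groups were of about 10 mice. Survival was recorded daily for 15 days and reported as survivors/total and mean survival time (95% CI). Transformed survival times were compared with placebo-treated infected mice (p < 0.05).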

[5] = system: Human alphaherpesvirus 2; test: In vitro anti viral activity tested against HSV-2(Curtis) virus on Rabbit kidney cell cultures; 25-50; assay type: functional; conditions: Human alphaherpesvirus 2, kidney; read-out: ED50 (the source's name); how it was run: as §1
[6] = system: Human alphaherpesvirus 1; test: Efficacy was evaluated against Systemic HSV-1 infection in mice at a daily dose of 3.1 mg/kg administered subcutaneously; assay type: ADME, organism-based; set-up: dose 3.1 mg/kg, route subcutaneous; conditions: mouse, in vivo, sc; how it was run: as §2
[7] = system: Human alphaherpesvirus 1; test: Efficacy was evaluated against Systemic HSV-1 infection in mice at a daily dose of 12.5 mg/kg administered subcutaneously; assay type: ADME, organism-based; set-up: dose 12.5 mg/kg, route subcutaneous; conditions: mouse, in vivo, sc; how it was run: as §2
[8] = system: Human alphaherpesvirus 1; test: Efficacy was evaluated against Systemic HSV-1 infection in mice at a daily dose of 3.1 mg/kg administered subcutaneously; Tested mice 10; assay type: ADME, organism-based; set-up: dose 3.1 mg/kg, route subcutaneous; conditions: mouse, in vivo, sc; how it was run: as §2
[9] = system: DNA polymerase (Homo sapiens); test: Evaluated for DNA polymerase inhibition activity against HeLa cells.
[10] = system: Human alphaherpesvirus 1; test: Efficacy was evaluated against Systemic HSV-1 infection in mice at a daily dose of 0.8 mg/kg administered subcutaneously; assay type: ADME, organism-based; set-up: dose 0.8 mg/kg, route subcutaneous; conditions: mouse, in vivo, sc; how it was run: as §2
[11] = system: Human alphaherpesvirus 1; test: Efficacy was evaluated against Systemic HSV-1 infection in mice at a daily dose of 0.8 mg/kg administered subcutaneously; Tested mice 10; assay type: organism-based; set-up: dose 0.8 mg/kg, route subcutaneous; conditions: mouse, in vivo, sc; how it was run: as §2
[12] = system: Human betaherpesvirus 5; test: In vitro anti viral activity tested against HCMV(AD169) virus on MRC-5 cell monolayers; NA=Not active at 25 ug/mL; assay type: functional, organism-based; conditions: MRC5
How it was run: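 MRC-5 monolayers were infected with HCMV AD169 for 1 h at 37 °C. Compound diluted in maintenance medium was then added and incubation continued for 7 days at 37 °C. Monolayers were stained and plaques counted. ED50 is the concentration reducing plaque number by 50%.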

| Compound | EC50 [1] | EC50 [2] | Inhibition [3] | Survivors [4] | EC50 [5] | Average survival [6] | Average survival [7] | Survivors [8] | Inhibition [9] | Average survival [10] | Survivors [11] | ED50 [12] |
| --- | --- | --- | --- | --- | --- | --- | --- | --- | --- | --- | --- | --- |
| Nc1nc(O)c2ncn(COCC(O)CO)c2n1 (stereo not drawn) | 6 µg/mL (≈ 23.5 µM) | 3 µg/mL (≈ 11.8 µM) | – | – | – | – | – | – | – | – | – | – |
| Nc1nc(O)c2ncn(COCC(O)CO)c2n1 (single isomer, unassigned; form 1) [listing 1 of 2 here] | – | 25 µg/mL (≈ 97.9 µM) | 7% | 1 | 25 µg/mL (≈ 97.9 µM) | 6.5 days | 7.5 days | 1 | 0% | 6.3 days | 0 | – |
| Nc1nc(O)c2ncn(COCC(O)CO)c2n1 (single isomer, unassigned; form 1) [listing 2 of 2 here] | – | – | – | – | – | – | – | – | – | – | – | inactive |

Source: ChEMBL document CHEMBL1123083, “Synthesis and antiherpetic activity of (S)-, (R)-, and (+/-)-9-[(2,3-dihydroxy-1-propoxy)methyl]guanine, linear isomers of 2'-nor-2'-deoxyguanosine” (J Med Chem, 1985)
